Results taken from ChEMBL document CHEMBL4715736, “Identification of anticancer agents based on the thieno[2,3-b]pyridine and 1H-pyrazole molecular scaffolds” (2016).

Legend:
Format in all cases: functional
SNB-75 = assay: Growth inhibition of human SNB-75 cells assessed as cell growth at 1 uM incubated for 48 hrs by sulforhodamine B assay relative to control; settings: read-out: Activity
SW-620 = assay: Growth inhibition of human SW-620 cells assessed as cell growth at 0.01 uM incubated for 48 hrs by sulforhodamine B assay relative to control; settings: read-out: Activity
MDA-MB-468 = assay: Growth inhibition of human MDA-MB-468 cells assessed as cell growth at 0.1 uM incubated for 48 hrs by sulforhodamine B assay relative to control; settings: read-out: Activity
M14 = assay: Growth inhibition of human M14 cells assessed as cell growth at 1 uM incubated for 48 hrs by sulforhodamine B assay relative to control; settings: read-out: Activity
SK-OV-3 = assay: Growth inhibition of human SK-OV-3 cells assessed as cell growth at 0.01 uM incubated for 48 hrs by sulforhodamine B assay relative to control; settings: read-out: Activity
NCI-H226 = assay: Growth inhibition of human NCI-H226 cells incubated for 48 hrs by sulforhodamine B assay; settings: for CC50: read-out: LC50 (the source's name)
Outline: (§1)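 NCI60 panel at the NCI Developmental Therapeutics Program. Only compounds active in the 10 µM screen went to dose-response testing. GI50, the concentration giving 50% of maximal inhibition of proliferation, and TGI, the concentration giving total growth inhibition, were derived from the dose-response curves.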

A498 = assay: Growth inhibition of human A498 cells assessed as cell growth at 0.1 uM incubated for 48 hrs by sulforhodamine B assay relative to control; settings: read-out: Activity
Outline: (§2)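 NCI Developmental Therapeutics Program NCI60 panel. Compounds that were active in the 10 µM one-dose screen went on to dose–response testing. Growth at each concentration is expressed relative to untreated control (100%). GI50 (concentration giving 50% of maximal inhibition of proliferation) and TGI (concentration giving total growth inhibition) were derived from the curves.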

ACHN = assay: Growth inhibition of human ACHN cells assessed as cell growth at 1 uM incubated for 48 hrs by sulforhodamine B assay relative to control; settings: read-out: Activity
MCF7 [1] = assay: Growth inhibition of human MCF7 cells assessed as cell growth at 0.01 uM incubated for 48 hrs by sulforhodamine B assay relative to control; settings: read-out: Activity
NCI-H322M = assay: Growth inhibition of human NCI-H322M cells assessed as cell growth at 0.1 uM incubated for 48 hrs by sulforhodamine B assay relative to control; settings: read-out: Activity
SK-MEL-2 = assay: Growth inhibition of human SK-MEL-2 cells assessed as cell growth at 0.1 uM incubated for 48 hrs by sulforhodamine B assay relative to control; settings: read-out: Activity
U-251 = assay: Growth inhibition of human U-251 cells assessed as cell growth at 0.01 uM incubated for 48 hrs by sulforhodamine B assay relative to control; settings: read-out: Activity
HCC 2998 = assay: Growth inhibition of human HCC 2998 cells incubated for 48 hrs by sulforhodamine B assay; settings: for CC50: read-out: LC50 (the source's name)
MDA-MB-231 = assay: Growth inhibition of human MDA-MB-231 cells assessed as cell growth at 0.1 uM incubated for 48 hrs by sulforhodamine B assay relative to control; settings: read-out: Activity
LOX IMVI [2] = assay: Growth inhibition of human LOX IMVI cells assessed as cell growth at 0.01 uM incubated for 48 hrs by sulforhodamine B assay relative to control; settings: read-out: Activity
A549 = assay: Growth inhibition of human A549/ATCC cells incubated for 48 hrs by sulforhodamine B assay; settings: for CC50: read-out: LC50 (the source's name); outline: as §2
HOP-62 = assay: Growth inhibition of human HOP-62 cells incubated for 48 hrs by sulforhodamine B assay; outline: as §1
OVCAR-4 = assay: Growth inhibition of human OVCAR-4 cells assessed as cell growth at 0.1 uM incubated for 48 hrs by sulforhodamine B assay relative to control; settings: read-out: Activity
SK-MEL-5 = assay: Growth inhibition of human SK-MEL-5 cells incubated for 48 hrs by sulforhodamine B assay
Outline: (§3)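 NCI DTP 60-line human tumour panel. Dose-response curves were run only for ligands active in the initial 10 µM screen. GI50 (concentration giving 50% of maximal inhibition of proliferation) and TGI (concentration giving total growth inhibition) were derived from these curves.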

Malme-3M = assay: Growth inhibition of human Malme-3M cells incubated for 48 hrs by sulforhodamine B assay; outline: as §1
LOX IMVI [3] = assay: Growth inhibition of human LOX IMVI cells incubated for 48 hrs by sulforhodamine B assay; outline: as §1
MCF7 [4] = assay: Growth inhibition of human MCF7 cells incubated for 48 hrs by sulforhodamine B assay; settings: for CC50: read-out: LC50 (the source's name); outline: as §1
NCI/ADR-RES = assay: Growth inhibition of human NCI/ADR-RES cells incubated for 48 hrs by sulforhodamine B assay; settings: for CC50: read-out: LC50 (the source's name); outline: as §1
SNB-19 = assay: Growth inhibition of human SNB-19 cells incubated for 48 hrs by sulforhodamine B assay; outline: as §3
IGROV-1 = assay: Growth inhibition of human IGROV-1 cells incubated for 48 hrs by sulforhodamine B assay; outline: as §1
OVCAR-5 = assay: Growth inhibition of human OVCAR-5 cells assessed as cell growth at 100 uM incubated for 48 hrs by sulforhodamine B assay relative to control; settings: read-out: Activity
TK-10 = assay: Growth inhibition of human TK-10 cells assessed as cell growth at 1 uM incubated for 48 hrs by sulforhodamine B assay relative to control; settings: read-out: Activity
RPMI-8226 = assay: Growth inhibition of human RPMI-8226 cells assessed as cell growth at 0.1 uM incubated for 48 hrs by sulforhodamine B assay relative to control; settings: read-out: Activity
UACC-257 = assay: Growth inhibition of human UACC-257 cells assessed as cell growth at 0.01 uM incubated for 48 hrs by sulforhodamine B assay relative to control; settings: read-out: Activity
MCF7 [5] = assay: Growth inhibition of human MCF7 cells assessed as cell growth at 0.1 uM incubated for 48 hrs by sulforhodamine B assay relative to control; settings: read-out: Activity
SF-539 = assay: Growth inhibition of human SF-539 cells assessed as cell growth at 0.01 uM incubated for 48 hrs by sulforhodamine B assay relative to control; settings: read-out: Activity
SF-295 = assay: Growth inhibition of human SF-295 cells incubated for 48 hrs by sulforhodamine B assay; outline: as §3
T47D = assay: Growth inhibition of human T47D cells assessed as cell growth at 1 uM incubated for 48 hrs by sulforhodamine B assay relative to control; settings: read-out: Activity
CCRF-CEM = assay: Growth inhibition of human CCRF-CEM cells incubated for 48 hrs by sulforhodamine B assay; outline: as §2

In the case of `COc1cccc(NC(=O)c2sc3nc4c(cc3c2N)CN(Cc2ccccc2)CC4)c1`, the growth at 1 µM (SNB-75) is reported as 77%, the growth at 0.01 µM (SW-620) is reported as 100% and the growth at 0.1 µM (MDA-MB-468) is reported as 89%. It also gave a growth at 1 µM (M14) of 57%, a growth at 0.01 µM (SK-OV-3) of 92% and a GI50 (NCI-H226) of 6.03 µM. For the same compound, the TGI (NCI-H226) was 38.3 µM, the CC50 (NCI-H226) was over 100 µM and the growth at 0.1 µM (A498) was 84%. The growth at 1 µM (ACHN) was 92%, the growth at 0.01 µM (MCF7 [1]) was 88% and the growth at 0.1 µM (NCI-H322M) was 96%. It also gave a growth at 0.1 µM (SK-MEL-2) of 112%, a growth at 0.01 µM (U-251) of 99% and a GI50 (HCC 2998) of 9.13 µM. It also gave a TGI (HCC 2998) of over 100 µM, a CC50 (HCC 2998) of over 100 µM and a growth at 0.1 µM (MDA-MB-231) of 98%. The growth at 0.01 µM (LOX IMVI [2]) was 97%, the GI50 (A549) was 3.79 µM and the TGI (A549) was 53.8 µM. The CC50 (A549) was over 100 µM, the GI50 (HOP-62) was 1.83 µM and the LC50 (HOP-62) was 41.1 µM. The TGI (HOP-62) was 6.47 µM, the growth at 0.1 µM (OVCAR-4) was 93% and the GI50 (SK-MEL-5) was 2.15 µM. For the same compound, the LC50 (SK-MEL-5) was over 100 µM, the TGI (SK-MEL-5) was 31.9 µM and the GI50 (Malme-3M) was 1.43 µM. It also gave an LC50 (Malme-3M) of over 100 µM, a TGI (Malme-3M) of 16.6 µM and a GI50 (LOX IMVI [3]) of 4.09 µM. For the same compound, the LC50 (LOX IMVI [3]) was over 100 µM, the TGI (LOX IMVI [3]) was 43.5 µM and the GI50 (MCF7 [4]) was 0.62 µM. The TGI (MCF7 [4]) was over 100 µM, the CC50 (MCF7 [4]) was over 100 µM and the GI50 (NCI/ADR-RES) was 2.4 µM. It also gave a TGI (NCI/ADR-RES) of 33.3 µM, a CC50 (NCI/ADR-RES) of over 100 µM and a GI50 (SNB-19) of 4.75 µM. It also gave an LC50 (SNB-19) of over 100 µM, a TGI (SNB-19) of over 100 µM and a GI50 (IGROV-1) of 18.5 µM. It also gave an LC50 (IGROV-1) of over 100 µM, a TGI (IGROV-1) of over 100 µM and a growth at 100 µM (OVCAR-5) of 34%. The growth at 1 µM (TK-10) was 98%, the growth at 0.1 µM (RPMI-8226) was 101% and the growth at 0.01 µM (UACC-257) was 94%. It also gave a growth at 0.1 µM (MCF7 [5]) of 87%, a growth at 0.01 µM (SF-539) of 86% and a GI50 (SF-295) of 3.05 µM. The LC50 (concentration killing 50% of cells) (SF-295) was 94.3 µM, the TGI (SF-295) was 19.4 µM and the growth at 1 µM (T47D) was 71%. The GI50 (CCRF-CEM) was 29.5 µM, the LC50 (CCRF-CEM) was over 100 µM and the TGI (CCRF-CEM) was over 100 µM.

`CCc1cccc(C)c1NC(=O)c1sc2nc3c(cc2c1N)C(=O)CCC3` showed a growth at 1 µM (SNB-75) of -2%, a growth at 0.01 µM (SW-620) of 97% and a growth at 0.1 µM (MDA-MB-468) of 91%. For the same compound, the growth at 1 µM (M14) was 17%, the GI50 (NCI-H226) was 0.182 µM and the TGI (NCI-H226) was over 100 µM. The CC50 (NCI-H226) was over 100 µM, the growth at 0.1 µM (A498) was 72% and the growth at 1 µM (ACHN) was 44%. The growth at 0.01 µM (MCF7 [1]) was 83%, the growth at 0.1 µM (NCI-H322M) was 91% and the growth at 0.01 µM (U-251) was 94%. It also gave a GI50 (HCC 2998) of 1.33 µM, a TGI (HCC 2998) of over 100 µM and a CC50 (HCC 2998) of over 100 µM. It also gave a growth at 0.1 µM (MDA-MB-231) of 100%, a growth at 0.01 µM (LOX IMVI [2]) of 95% and a GI50 (A549) of 0.593 µM. It also gave a TGI (A549) of over 100 µM, a CC50 (A549) of over 100 µM and a GI50 (HOP-62) of 0.679 µM. The LC50 (HOP-62) was over 100 µM, the TGI (HOP-62) was over 100 µM and the growth at 0.1 µM (OVCAR-4) was 91%. The GI50 (SK-MEL-5) was 0.294 µM, the LC50 (SK-MEL-5) was 39 µM and the TGI (SK-MEL-5) was 151 µM. For the same compound, the LC50 (Malme-3M) was over 100 µM, the TGI (Malme-3M) was 97.2 µM and the GI50 (LOX IMVI [3]) was 0.724 µM. For the same compound, the LC50 (LOX IMVI [3]) was over 100 µM, the TGI (LOX IMVI [3]) was over 100 µM and the GI50 (MCF7 [4]) was 0.36 µM. It also gave a TGI (MCF7 [4]) of at least 100 µM, a CC50 (MCF7 [4]) of over 100 µM and a GI50 (NCI/ADR-RES) of 0.558 µM. It also gave a CC50 (NCI/ADR-RES) of over 100 µM, a GI50 (SNB-19) of 0.87 µM and an LC50 (SNB-19) of over 100 µM. It also gave a TGI (SNB-19) of over 100 µM, a GI50 (IGROV-1) of 0.111 µM and an LC50 (IGROV-1) of over 100 µM. The TGI (IGROV-1) was over 100 µM, the growth at 100 µM (OVCAR-5) was 30% and the growth at 0.1 µM (RPMI-8226) was 102%. It also gave a growth at 0.01 µM (UACC-257) of 93%, a growth at 0.1 µM (MCF7 [5]) of 90% and a growth at 0.01 µM (SF-539) of 89%. The GI50 (SF-295) was 0.276 µM, the LC50 (concentration killing 50% of cells) (SF-295) was over 100 µM and the TGI (SF-295) was over 100 µM. The growth at 1 µM (T47D) was 28%, the GI50 (CCRF-CEM) was 0.346 µM and the LC50 (CCRF-CEM) was over 100 µM. For the same compound, the TGI (CCRF-CEM) was at least 100 µM.
